From ChEMBL document CHEMBL5316332 (J Med Chem, 2023)
Calls of active or inactive are those of the source. No cut-off for these calls is given here.

Assays:
[1] = target: T1, Bone morphogenetic protein receptor type-2 (Homo sapiens, UniProt Q13873); assay: (§1) Inhibition of recombinant C-terminal 6His-tagged human BMPR2 (188 to 517 residues) expressed in Escherichia coli Rosetta assessed as apparent inhibition constant using ATP as substrate incubated for 30 mins by Morrison plot analysis; details: read-out: Ki(app)
T1 sequence (Q13873 whole entry): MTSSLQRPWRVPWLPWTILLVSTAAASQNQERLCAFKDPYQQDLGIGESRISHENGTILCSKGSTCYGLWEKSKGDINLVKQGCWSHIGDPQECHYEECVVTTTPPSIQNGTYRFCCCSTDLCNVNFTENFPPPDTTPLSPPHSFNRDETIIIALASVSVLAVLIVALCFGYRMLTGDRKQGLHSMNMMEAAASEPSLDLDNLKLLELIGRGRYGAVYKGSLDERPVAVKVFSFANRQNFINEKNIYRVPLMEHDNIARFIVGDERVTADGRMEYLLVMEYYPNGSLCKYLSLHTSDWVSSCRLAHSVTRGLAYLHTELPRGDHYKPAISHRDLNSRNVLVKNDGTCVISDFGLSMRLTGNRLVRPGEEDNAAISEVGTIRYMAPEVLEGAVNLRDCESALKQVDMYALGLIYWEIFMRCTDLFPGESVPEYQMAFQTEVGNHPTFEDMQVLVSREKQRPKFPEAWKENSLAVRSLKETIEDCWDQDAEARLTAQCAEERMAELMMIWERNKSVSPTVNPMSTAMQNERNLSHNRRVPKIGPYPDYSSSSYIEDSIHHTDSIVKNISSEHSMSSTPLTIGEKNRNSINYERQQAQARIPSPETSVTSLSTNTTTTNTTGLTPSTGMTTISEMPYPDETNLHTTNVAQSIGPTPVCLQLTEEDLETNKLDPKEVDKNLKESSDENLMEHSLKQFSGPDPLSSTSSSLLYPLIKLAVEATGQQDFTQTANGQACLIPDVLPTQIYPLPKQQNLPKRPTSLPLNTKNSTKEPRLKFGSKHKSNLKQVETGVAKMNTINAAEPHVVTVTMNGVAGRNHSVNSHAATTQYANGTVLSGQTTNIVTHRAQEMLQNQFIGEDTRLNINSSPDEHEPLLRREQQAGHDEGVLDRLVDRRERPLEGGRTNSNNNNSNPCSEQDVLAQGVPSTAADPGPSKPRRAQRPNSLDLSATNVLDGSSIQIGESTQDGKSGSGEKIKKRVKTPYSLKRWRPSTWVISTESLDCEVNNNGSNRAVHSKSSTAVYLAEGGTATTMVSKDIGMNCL
Procedure, shortened: (§2)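 Purified His-tagged BMPR2 kinase domain with no peptide substrate (intrinsic ATPase). 10 μM ATP, 0.02% Tween-20, kinase buffer, 50 μL, enzyme level optimized for initial-velocity conditions. 30 min at 30 °C. Leftover ATP read by Kinase-Glo luminescence, with no-kinase controls. Kiapp from a modified Morrison equation fitted to normalized fractional activity, assuming no specific inhibition mode.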

[2] = target: Receptor-interacting serine/threonine-protein kinase 2 (Homo sapiens, UniProt O43353); assay: Inhibition of RIPK2 (unknown origin) incubated for 30 mins in presence of [gamma33P]ATP by microplate reader analysis
Receptor-interacting serine/threonine-protein kinase 2, sequence (O43353 whole entry): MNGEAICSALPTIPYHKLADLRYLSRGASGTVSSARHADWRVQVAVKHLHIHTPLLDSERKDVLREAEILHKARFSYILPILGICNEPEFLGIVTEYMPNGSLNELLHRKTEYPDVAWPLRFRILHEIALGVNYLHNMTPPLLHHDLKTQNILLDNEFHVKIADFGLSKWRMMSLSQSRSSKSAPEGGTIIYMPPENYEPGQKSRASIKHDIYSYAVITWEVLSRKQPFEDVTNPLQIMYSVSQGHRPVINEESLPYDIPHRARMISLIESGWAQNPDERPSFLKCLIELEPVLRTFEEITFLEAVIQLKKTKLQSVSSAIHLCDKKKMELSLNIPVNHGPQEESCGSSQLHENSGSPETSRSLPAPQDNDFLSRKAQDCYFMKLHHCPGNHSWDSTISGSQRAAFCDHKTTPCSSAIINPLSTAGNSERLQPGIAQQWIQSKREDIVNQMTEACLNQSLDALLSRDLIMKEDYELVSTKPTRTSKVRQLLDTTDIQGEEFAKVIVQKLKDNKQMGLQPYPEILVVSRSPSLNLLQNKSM

[3] = target: TGF-beta receptor type-2 (Homo sapiens, UniProt P37173); assay: Inhibition of TGFBR2 (unknown origin) by LanthaScreen TR-FRET assay
TGF-beta receptor type-2, sequence (P37173 whole entry): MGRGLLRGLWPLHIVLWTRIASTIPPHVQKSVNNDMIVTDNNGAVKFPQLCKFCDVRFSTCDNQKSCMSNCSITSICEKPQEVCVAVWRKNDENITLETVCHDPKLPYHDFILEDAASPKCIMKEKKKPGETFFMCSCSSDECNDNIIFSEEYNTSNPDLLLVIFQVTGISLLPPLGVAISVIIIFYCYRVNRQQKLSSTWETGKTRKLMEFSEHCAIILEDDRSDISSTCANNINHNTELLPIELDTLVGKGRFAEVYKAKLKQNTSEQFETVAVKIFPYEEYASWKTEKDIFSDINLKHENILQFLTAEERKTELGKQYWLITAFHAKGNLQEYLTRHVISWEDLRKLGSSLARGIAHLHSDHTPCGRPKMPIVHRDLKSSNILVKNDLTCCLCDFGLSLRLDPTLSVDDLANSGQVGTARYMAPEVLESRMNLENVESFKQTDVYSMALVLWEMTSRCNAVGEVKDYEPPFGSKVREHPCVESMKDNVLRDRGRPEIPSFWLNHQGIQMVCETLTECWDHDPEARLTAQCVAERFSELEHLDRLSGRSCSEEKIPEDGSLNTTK
Procedure, shortened: (§3)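 Outsourced SelectScreen profiling using a LanthaScreen TR-FRET binding format, in which a tight-binding tracer is displaced from the kinase.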

[4] = target: Activin receptor type-2A (Homo sapiens, UniProt P27037); assay: Inhibition of ACVR2A (unknown origin) by LanthaScreen TR-FRET assay; procedure, shortened: as §3
Activin receptor type-2A, sequence (P27037 whole entry): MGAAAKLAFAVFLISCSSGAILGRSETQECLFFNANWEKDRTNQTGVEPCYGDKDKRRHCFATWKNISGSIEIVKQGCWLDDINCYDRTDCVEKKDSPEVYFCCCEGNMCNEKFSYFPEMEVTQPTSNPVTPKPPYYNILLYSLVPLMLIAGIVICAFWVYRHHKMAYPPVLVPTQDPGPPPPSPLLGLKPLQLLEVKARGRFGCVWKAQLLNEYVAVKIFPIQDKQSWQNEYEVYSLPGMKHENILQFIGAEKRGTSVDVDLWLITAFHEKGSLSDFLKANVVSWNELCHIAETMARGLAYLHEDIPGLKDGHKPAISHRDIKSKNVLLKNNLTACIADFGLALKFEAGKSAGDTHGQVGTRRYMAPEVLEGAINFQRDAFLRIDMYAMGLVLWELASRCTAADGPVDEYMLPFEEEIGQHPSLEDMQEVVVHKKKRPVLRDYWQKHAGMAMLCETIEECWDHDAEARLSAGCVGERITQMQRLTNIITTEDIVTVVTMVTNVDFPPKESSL

[5] = target: Activin receptor type-2B (Homo sapiens, UniProt Q13705); assay: Inhibition of ACVR2B (unknown origin) by LanthaScreen TR-FRET assay; procedure, shortened: as §3
Activin receptor type-2B, sequence (Q13705 whole entry): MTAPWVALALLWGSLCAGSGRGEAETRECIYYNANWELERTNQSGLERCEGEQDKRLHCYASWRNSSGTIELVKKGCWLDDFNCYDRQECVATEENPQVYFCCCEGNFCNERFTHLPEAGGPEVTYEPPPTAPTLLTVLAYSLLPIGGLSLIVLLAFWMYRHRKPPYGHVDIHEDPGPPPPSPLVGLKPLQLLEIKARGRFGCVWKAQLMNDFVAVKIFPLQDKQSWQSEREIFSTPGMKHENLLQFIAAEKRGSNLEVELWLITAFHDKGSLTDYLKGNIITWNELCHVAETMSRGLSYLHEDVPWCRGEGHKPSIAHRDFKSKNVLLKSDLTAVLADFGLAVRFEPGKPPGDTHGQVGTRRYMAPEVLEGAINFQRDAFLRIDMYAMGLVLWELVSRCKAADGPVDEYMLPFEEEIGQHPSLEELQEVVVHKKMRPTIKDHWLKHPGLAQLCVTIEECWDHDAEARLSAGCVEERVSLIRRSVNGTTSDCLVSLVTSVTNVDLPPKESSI

[6] = Inhibition of BMP signalling pathway in BMP2-stimulated human HEK293T cells expressing BRE and luciferase reporter assessed as inhibition of luciferase transactivation by measuring BRE-reporter activity preincubated for 30 mins followed by BMP2 stimulation and measured after 6 hrs by Bright-GLO mediated luciferase assay; type: cell-based; details: HEK-293T
Procedure, shortened: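 293T cells stably carrying a BMP-responsive-element luciferase reporter, 2 × 10^4 per well, attached overnight in phenol-red-free DMEM with 2 mM glycine and 2% heat-inactivated FBS. Pretreated 30 min with inhibitor, then 5 ng/mL BMP2 for 6 h. Bright-Glo luminescence read; IC50 by nonlinear regression.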

[7] = tested on: HEK293T; assay: Inhibition of BMP signalling pathway in BMP2-stimulated human HEK293T cells assessed as decrease in SMAD1 phosphorylation at 25 uM preincubated for 30 mins followed by BMP2 stimulation and measured after 15 mins by Western blot analysis; type: cell-based; details: time 45.0 min
Procedure, shortened: (§4)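 HEK293T cells, 3 × 10^5 per well, starved overnight in DMEM with 2 mM glycine and 2% heat-inactivated FBS. Pretreated 30 min with inhibitor, then 5 ng/mL BMP2 for 15 min. Lysed in M-PER with protease inhibitors. Western blot for pSMAD1/5, SMAD1, SMAD5 and GAPDH, quantified by densitometry.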

[8] = tested on: HEK293T; assay: Inhibition of BMP signalling pathway in BMP2-stimulated human HEK293T cells assessed as decrease in SMAD5 phosphorylation at 25 uM preincubated for 30 mins followed by BMP2 stimulation and measured after 15 mins by Western blot analysis; type: cell-based; details: time 45.0 min; procedure, shortened: as §4
[9] = tested on: HUVEC; assay: Inhibition of BMP signalling pathway in BMP9-stimulated human HUVEC cells assessed as decrease in SMAD1 phosphorylation at 25 uM preincubated for 30 mins followed by BMP2 stimulation and measured after 15 mins by Western blot analysis; type: cell-based; details: time 45.0 min
Procedure, shortened: (§5)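 HUVECs, about 3 × 10^5 per well, starved overnight in Kaighn's F-12 with 0.5% FBS and 30 μg/mL endothelial cell growth supplement. Pretreated 30 min with inhibitor, then stimulated with 0.5 ng/mL BMP9. Lysed in M-PER with protease and phosphatase inhibitors. Western blot for pSMAD1/5, SMAD1 and SMAD5, quantified by densitometry.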

[10] = tested on: HUVEC; assay: Inhibition of BMP signalling pathway in BMP9-stimulated human HUVEC cells assessed as decrease in SMAD5 phosphorylation at 25 uM preincubated for 30 mins followed by BMP2 stimulation and measured after 15 mins by Western blot analysis; type: cell-based; details: time 45.0 min; procedure, shortened: as §5
[11] = target: T2, Bone morphogenetic protein receptor type-2 (Homo sapiens) (UniProt Q13873); assay: as §1; procedure, shortened: as §2
T2 sequence (whole entry): T1 sequence (Q13873 whole entry)

[12] = Metabolic stability in mouse liver microsomes assessed as half life at 2 uM and mesured upto 60 mins in presence of NADPH by UHPLC-MS analysis; type: ADME, Microsome; details: for t1/2: microsomes, 1 h, 2 µM
[13] = Metabolic stability in human liver microsomes assessed as half life at 2 uM and mesured upto 60 mins in presence of NADPH by UHPLC-MS analysis; type: ADME, Microsome; details: for t1/2: microsomes, 1 h, 2 µM
[14] = Metabolic stability in mouse liver microsomes assessed as intrinsic clearance per mg of protein at 2 uM and mesured upto 60 mins in presence of NADPH by UHPLC-MS analysis; type: ADME, Microsome; details: for microsomal intrinsic clearance: microsomes, 1 h, 2 µM
[15] = Metabolic stability in human liver microsomes assessed as intrinsic clearance per mg of protein at 2 uM and mesured upto 60 mins in presence of NADPH by UHPLC-MS analysis; type: ADME, Microsome; details: for microsomal intrinsic clearance: microsomes, 1 h, 2 µM
[16] = liver microsomes, read-out: CLH

## COc1cnc(Nc2cccc(S(N)(=O)=O)c2)nc1N1CCNCC1
[1]
  Ki: 250 nM

## c1ccc2c(-c3cnn4cc(-c5ccc(N6CCNCC6)cc5)cnc34)ccnc2c1
[2]
  IC50: 25 nM
[3]
  IC50: 4.2 nM
[4]
  IC50: 9.3 nM
[5]
  IC50: 9.3 nM
[6]
  IC50: 82 nM
[7]
  inhibition: Active
[8]
  inhibition: Active
[9]
  inhibition: Active
[10]
  inhibition: Active

## NS(=O)(=O)c1cccc(Nc2ncc(C(F)(F)F)c(N3CCN(c4ccccc4)C(=O)C3)n2)c1
[11]
  inhibition: inactive

## Cc1nnc2n1-c1ccc(Cl)cc1C(c1ccccc1)=NC2 [ALPRAZOLAM]
[12]
  t1/2: 258 min
[13]
  t1/2: 620 min
[14]; [16]
  microsomal CLint at 2 µM: 5 µL/min/mg

## COc1cnc(Nc2cccc(S(N)(=O)=O)c2)nc1N1CCN(c2ccccn2)CC1
[12]; liver microsomes
  half-life at 2 µM: 9 min
[13]; liver microsomes
  half-life at 2 µM: 43 min
[14]; [16]
  microsomal intrinsic clearance at 2 µM: 159 µL/min/mg
[15]; [16]
  microsomal intrinsic clearance at 2 µM: 32 µL/min/mg

## COc1cnc(Nc2cccc(S(N)(=O)=O)c2)nc1N1CCN(c2ccccc2)CC1C (stereo not drawn)
[1]
  Ki: 88 nM
[12]
  t1/2: 6 min
[13]
  t1/2: 79 min
[14]
  microsomal intrinsic clearance: 233 µL/min/mg
[15]
  microsomal intrinsic clearance: 18 µL/min/mg

## NS(=O)(=O)c1cccc(Nc2ncc(F)c(N3CCN(c4ccccc4)C(=O)C3)n2)c1
[1]
  Ki: 236 nM

## COc1cnc(Nc2cccc(S(N)(=O)=O)c2)nc1N1CCN(c2ccccc2)CC12CC2
[1]
  Ki: 220 nM

## COc1cnc(Nc2cccc(S(N)(=O)=O)c2)nc1N1CC(F)(c2ccccc2)C1
[1]
  Ki: 18 nM
[12]
  t1/2: 21 min
[13]
  t1/2: 170 min
[14]
  microsomal intrinsic clearance: 65 µL/min/mg
[15]
  microsomal intrinsic clearance: 8 µL/min/mg

## CNC(=O)[C@@H]1CC[C@@H](n2c(-c3cccc(Cl)c3)nc3ccc(C(=O)NCc4cccc(C(N)=O)c4)cc32)C1
[1]
  Ki: > 1000 nM

## COc1cnc(Nc2ccccc2)nc1N1CCN(c2ccccc2)CC1
[11]
  inhibition: inactive

## CNC(=O)[C@@H]1CC[C@@H](n2c(-c3cc(Cl)cc(Cl)c3)nc3ccc(C(=O)NCc4cccc(C(N)=O)c4)cc32)C1
[1]
  Ki: > 1000 nM

## NS(=O)(=O)c1cccc(Nc2ncc(OC(F)F)c(N3CCN(c4ccccc4)C(=O)C3)n2)c1
[1]
  Ki: > 200 nM

## COc1cnc(Nc2cccc(S(N)(=O)=O)c2)nc1N1CCN(c2ccccc2)CC1C(F)(F)F (stereo not drawn)
[1]
  Ki: 430 nM

## Cn1c(-c2ccc3cnccc3c2)nc2ccc(C(=O)NCc3cccc(C(N)=O)c3)cc21
[1]
  Ki: 22 nM
[12]
  t1/2: 14 min
[13]
  t1/2: 69 min
[14]
  microsomal intrinsic clearance: 99 µL/min/mg
[15]
  microsomal intrinsic clearance: 20 µL/min/mg
[6]
  IC50: 29800 nM

## CNC(=O)c1ccc2nc(-c3ccc4cnccc4c3)n([C@@H]3CC[C@@H](C(=O)NC)C3)c2c1
[1]
  Ki: > 1000 nM

## CC(C)Oc1cnc(Nc2cccc(S(N)(=O)=O)c2)nc1N1CCN(c2ccccc2)C(=O)C1
[1]
  Ki: > 200 nM

## COc1cnc(Nc2cccc(S(N)(=O)=O)c2)nc1N1CCN(c2ccccc2)CC1
[1]
  Ki: 40 nM
[12]
  t1/2: 12 min
[13]
  t1/2: 77 min
[14]
  microsomal intrinsic clearance: 120 µL/min/mg
[15]
  microsomal intrinsic clearance: 18 µL/min/mg
[6]
  IC50: 8720 nM
[7]
  inhibition: Active
[8]
  inhibition: Active
[9]
  inhibition: Active
[10]
  inhibition: Active

## COc1cnc(Nc2cccc(S(N)(=O)=O)c2)nc1N1CC2CC1CN2c1ccccc1 (stereo not drawn)
[1]
  Ki: 930 nM

## Cc1sc2c(c1C)C(c1ccc(Cl)cc1)=N[C@@H](CC(=O)OC(C)(C)C)c1nnc(C)n1-2
[13]
  t1/2: 14 min

## CCOc1cnc(Nc2cccc(S(N)(=O)=O)c2)nc1N1CCN(c2ccccc2)C(=O)C1
[1]
  Ki: 5 nM
[12]
  t1/2: 18 min
[13]
  t1/2: 73 min
[14]
  microsomal intrinsic clearance: 79 µL/min/mg
[15]
  microsomal intrinsic clearance: 19 µL/min/mg

## COc1cnc(Nc2cccc(S(N)(=O)=O)c2)nc1N1CCN(c2ccccc2)C(C)C1 (stereo not drawn)
[1]
  Ki: 118 nM
[12]
  t1/2: 6 min
[13]
  t1/2: 60 min
[14]
  microsomal intrinsic clearance: 220 µL/min/mg
[15]
  microsomal intrinsic clearance: 23 µL/min/mg

## CNC(=O)[C@@H]1CC[C@@H](n2c(-c3ccc4cnccc4c3)nc3ccc(C(=O)NCc4ccccc4)cc32)C1
[1]
  Ki: 39 nM

## COc1cnc(Nc2cccc(S(N)(=O)=O)c2)nc1N1CC2CCC(C1)N2c1ccccc1
[1]
  Ki: 220 nM

## COc1cnc(Nc2cccc(S(N)(=O)=O)c2)nc1N1CC2CCC1CN2c1ccccc1 (stereo not drawn)
[1]
  Ki: 310 nM
